The source of these data is ChEMBL document CHEMBL1140723, “Positive and negative modulation of group I metabotropic glutamate receptors” (J Med Chem, 2008).

Active and inactive are the calls of the source. The rule behind the calls is not given here.

In general, IC50 refers to the concentration needed to halve the response being measured. Broadly, the Ki is a dissociation constant, usually derived from enzyme kinetics or from competition with a known ligand. A high value points to lower affinity. By EC50 is commonly meant the concentration at which the effect is half-maximal.

Experiment [1] deals with T1, Metabotropic glutamate receptor 1 (Rattus norvegicus, UniProt P23385). Briefly: Antagonist activity at rat mGluR1 expressed in cerebellar granule cells assessed as accumulation of [3H]inositol phosphate. It counts as functional, cell-based.
For experiment [2], the target named is Metabotropic glutamate receptor 5 (Rattus norvegicus) (UniProt P31424). Briefly: Displacement of [3H]MPEP from rat mGluR5 upto 10 uM. In short, it runs like this: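 Membranes were washed four times in 50 mM Tris-HCl pH 8.0 and resuspended in 50 mM Tris-HCl pH 7.5. 125–250 µg protein was incubated with 5 nM [3H]MPEP and test agent (up to 10 µM), up to 5% DMSO, 60 min at RT. Nonspecific binding: 10 µM MPEP. Filtered on glass fibre filters, rinsed with ice-cold buffer, then scintillation counted.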
(Loss of bound radioactivity is the signal in a displacement assay; it reports binding, not function.)

Experiment [3] has as its target T2, Metabotropic glutamate receptor 5 (Rattus norvegicus, UniProt P31424). Description: Displacement of [3H]MPEP from rat mGluR5.
Experiment [4] concerns the target T1, Metabotropic glutamate receptor 1. Briefly: (§1) Antagonist activity at rat mGluR1 by FLIPR assay. It counts as functional.
For experiment [5], the target named is T2, Metabotropic glutamate receptor 5. Description: Antagonist activity at mGluR5 in Sprague-Dawley rat astrocyte assessed as L-quisqualate induced potentiation of intracellular calcium level by FLIPR assay. The class given is functional, cell-based.
The target in experiment [6] is T3, Metabotropic glutamate receptor 5 (Homo sapiens, UniProt P41594). Briefly: Antagonist activity at human mGluR5 expressed in CHO cells assessed as L-glutamate induced potentiation of intracellular calcium level by FLIPR assay. It counts as functional, cell-based. A digest of the protocol:
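Human mGluR5 FLIPR calcium assay. Cells were loaded with Ca-sensitive dye for 2 h at RT in HEPES-buffered saline, pH 7.3. The dye kit contained glutamic-pyruvate transferase, Na-pyruvate and pyridoxal phosphate to avoid glutamate build-up. Compounds were preincubated 5 min before L-glutamate, and the intracellular calcium rise was read as RFU.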
Target sequence in this assay (P41594 whole entry): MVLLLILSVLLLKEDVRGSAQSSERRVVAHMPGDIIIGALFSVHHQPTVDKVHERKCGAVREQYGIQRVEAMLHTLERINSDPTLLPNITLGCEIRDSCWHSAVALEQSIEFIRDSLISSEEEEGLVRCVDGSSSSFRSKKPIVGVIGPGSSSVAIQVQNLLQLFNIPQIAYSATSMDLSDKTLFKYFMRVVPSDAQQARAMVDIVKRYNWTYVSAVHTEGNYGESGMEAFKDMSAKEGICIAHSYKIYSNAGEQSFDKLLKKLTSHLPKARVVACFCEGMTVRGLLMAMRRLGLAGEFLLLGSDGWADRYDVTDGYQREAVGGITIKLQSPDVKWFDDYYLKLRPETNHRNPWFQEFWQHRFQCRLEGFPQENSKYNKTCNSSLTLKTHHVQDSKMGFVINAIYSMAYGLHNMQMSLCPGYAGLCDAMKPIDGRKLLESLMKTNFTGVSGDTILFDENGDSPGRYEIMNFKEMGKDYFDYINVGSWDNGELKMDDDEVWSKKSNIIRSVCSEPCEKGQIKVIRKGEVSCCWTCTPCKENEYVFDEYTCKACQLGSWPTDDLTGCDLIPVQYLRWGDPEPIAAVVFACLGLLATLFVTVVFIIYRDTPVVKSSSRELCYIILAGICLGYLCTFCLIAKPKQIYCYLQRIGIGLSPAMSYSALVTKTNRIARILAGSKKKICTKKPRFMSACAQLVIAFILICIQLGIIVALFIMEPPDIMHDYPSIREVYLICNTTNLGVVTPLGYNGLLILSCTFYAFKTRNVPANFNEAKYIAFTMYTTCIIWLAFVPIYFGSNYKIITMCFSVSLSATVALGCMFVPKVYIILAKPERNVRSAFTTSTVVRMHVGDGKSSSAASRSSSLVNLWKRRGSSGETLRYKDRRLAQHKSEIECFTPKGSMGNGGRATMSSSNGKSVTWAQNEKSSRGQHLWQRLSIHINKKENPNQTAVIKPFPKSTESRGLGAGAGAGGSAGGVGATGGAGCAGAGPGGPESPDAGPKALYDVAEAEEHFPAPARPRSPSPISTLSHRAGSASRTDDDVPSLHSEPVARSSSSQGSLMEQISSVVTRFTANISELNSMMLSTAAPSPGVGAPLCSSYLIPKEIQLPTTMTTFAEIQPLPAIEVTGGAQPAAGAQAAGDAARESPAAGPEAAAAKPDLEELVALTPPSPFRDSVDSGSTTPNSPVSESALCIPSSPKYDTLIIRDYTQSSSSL

The target of experiment [7] is T3, Metabotropic glutamate receptor 5. Description: Positive modulation of human mGluR5 assessed as fold left shift of L-glutamate EC50 by calcium FLIPR assay.
Target sequence in this assay (P41594 21-1212 limits assumed): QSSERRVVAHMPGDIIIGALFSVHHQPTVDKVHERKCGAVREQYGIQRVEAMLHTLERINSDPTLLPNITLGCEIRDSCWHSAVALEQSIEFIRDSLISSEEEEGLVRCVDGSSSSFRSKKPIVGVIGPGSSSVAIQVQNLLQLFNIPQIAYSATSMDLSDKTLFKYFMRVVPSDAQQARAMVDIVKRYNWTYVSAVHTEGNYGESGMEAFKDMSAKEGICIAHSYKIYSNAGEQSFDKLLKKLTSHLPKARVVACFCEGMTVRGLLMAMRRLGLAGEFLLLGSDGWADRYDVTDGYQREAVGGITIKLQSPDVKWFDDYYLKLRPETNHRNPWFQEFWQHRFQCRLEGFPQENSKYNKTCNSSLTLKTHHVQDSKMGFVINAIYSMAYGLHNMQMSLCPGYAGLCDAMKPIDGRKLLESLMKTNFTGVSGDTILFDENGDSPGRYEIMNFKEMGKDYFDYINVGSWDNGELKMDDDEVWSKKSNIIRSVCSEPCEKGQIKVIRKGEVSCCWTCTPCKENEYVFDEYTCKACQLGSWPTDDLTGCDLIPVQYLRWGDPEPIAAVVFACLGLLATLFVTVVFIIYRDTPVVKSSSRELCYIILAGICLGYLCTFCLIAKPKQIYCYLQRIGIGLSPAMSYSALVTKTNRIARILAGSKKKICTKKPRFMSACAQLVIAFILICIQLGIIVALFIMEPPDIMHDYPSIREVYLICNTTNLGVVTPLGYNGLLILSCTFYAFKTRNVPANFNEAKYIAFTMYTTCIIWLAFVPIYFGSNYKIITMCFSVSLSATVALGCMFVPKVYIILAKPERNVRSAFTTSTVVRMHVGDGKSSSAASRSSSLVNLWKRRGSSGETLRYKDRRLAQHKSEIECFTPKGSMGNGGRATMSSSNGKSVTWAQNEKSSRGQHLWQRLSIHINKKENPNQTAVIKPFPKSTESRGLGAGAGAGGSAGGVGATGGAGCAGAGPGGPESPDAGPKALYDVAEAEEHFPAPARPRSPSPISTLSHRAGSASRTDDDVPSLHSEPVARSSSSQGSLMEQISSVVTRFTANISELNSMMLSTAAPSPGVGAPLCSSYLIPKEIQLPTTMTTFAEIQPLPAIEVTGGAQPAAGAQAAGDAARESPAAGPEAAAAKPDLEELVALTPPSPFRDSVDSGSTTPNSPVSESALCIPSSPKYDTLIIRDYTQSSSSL
Experiment [8] has as its target Metabotropic glutamate receptor 5 (Rattus norvegicus) (UniProt P31424). Briefly: Positive modulation of rat mGluR5 assessed as fold left shift of L-quisqualate EC50 by calcium FLIPR assay.
The target of experiment [9] is Metabotropic glutamate receptor 1 (Rattus norvegicus) (UniProt P23385). The description is as §1. The class given is functional.
Experiment [10] has as its target Metabotropic glutamate receptor 5 (Rattus norvegicus) (UniProt P31424). Description: Reversal of antagonist activity at Sprague-Dawley rat astrocyte mGluR5 in presence of L-quisqualate mGluR5 agonist at 10 uM by FLIPR assay. It counts as functional.
The target of experiment [11] is T3, Metabotropic glutamate receptor 5. Briefly: Reversal of antagonist activity at human mGluR5 expressed in CHO cells in presence of L-glutamate mGluR5 agonist at 10 uM by FLIPR assay. The class given is functional, cell-based.
Target sequence in this assay (P41594 21-1212 limits assumed): as above

T1 sequence (P23385 whole entry): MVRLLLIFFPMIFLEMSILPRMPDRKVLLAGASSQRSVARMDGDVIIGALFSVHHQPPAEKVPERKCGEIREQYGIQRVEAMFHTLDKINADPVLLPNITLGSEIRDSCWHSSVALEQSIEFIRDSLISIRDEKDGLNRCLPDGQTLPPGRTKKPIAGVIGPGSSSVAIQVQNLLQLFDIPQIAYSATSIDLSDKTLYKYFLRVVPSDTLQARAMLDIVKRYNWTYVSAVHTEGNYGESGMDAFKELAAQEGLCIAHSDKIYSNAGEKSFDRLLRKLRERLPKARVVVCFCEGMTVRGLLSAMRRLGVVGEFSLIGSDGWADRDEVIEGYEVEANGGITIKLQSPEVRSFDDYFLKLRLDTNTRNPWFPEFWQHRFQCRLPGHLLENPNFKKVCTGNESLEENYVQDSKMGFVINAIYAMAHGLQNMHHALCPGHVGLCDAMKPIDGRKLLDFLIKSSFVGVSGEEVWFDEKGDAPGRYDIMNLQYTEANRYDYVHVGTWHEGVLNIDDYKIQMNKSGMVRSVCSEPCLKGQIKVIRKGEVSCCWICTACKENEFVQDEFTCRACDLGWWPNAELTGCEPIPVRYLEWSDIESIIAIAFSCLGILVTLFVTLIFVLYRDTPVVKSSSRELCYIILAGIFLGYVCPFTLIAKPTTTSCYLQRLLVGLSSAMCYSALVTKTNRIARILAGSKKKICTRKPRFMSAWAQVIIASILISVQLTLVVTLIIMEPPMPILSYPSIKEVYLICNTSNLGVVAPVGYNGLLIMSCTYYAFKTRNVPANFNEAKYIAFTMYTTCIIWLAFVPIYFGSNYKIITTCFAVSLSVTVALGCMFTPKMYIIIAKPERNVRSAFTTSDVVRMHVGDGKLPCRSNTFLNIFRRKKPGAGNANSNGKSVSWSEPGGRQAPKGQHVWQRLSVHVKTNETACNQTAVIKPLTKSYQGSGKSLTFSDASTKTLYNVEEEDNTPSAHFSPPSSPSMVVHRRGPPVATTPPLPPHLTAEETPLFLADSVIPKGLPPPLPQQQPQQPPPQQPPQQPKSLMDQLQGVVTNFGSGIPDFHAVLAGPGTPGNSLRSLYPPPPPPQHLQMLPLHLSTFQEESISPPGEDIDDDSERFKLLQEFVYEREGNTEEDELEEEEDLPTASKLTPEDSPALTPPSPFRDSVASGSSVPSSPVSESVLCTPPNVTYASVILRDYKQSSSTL
Metabotropic glutamate receptor 5 (Rattus norvegicus), sequence (P31424 21-1203 limits assumed): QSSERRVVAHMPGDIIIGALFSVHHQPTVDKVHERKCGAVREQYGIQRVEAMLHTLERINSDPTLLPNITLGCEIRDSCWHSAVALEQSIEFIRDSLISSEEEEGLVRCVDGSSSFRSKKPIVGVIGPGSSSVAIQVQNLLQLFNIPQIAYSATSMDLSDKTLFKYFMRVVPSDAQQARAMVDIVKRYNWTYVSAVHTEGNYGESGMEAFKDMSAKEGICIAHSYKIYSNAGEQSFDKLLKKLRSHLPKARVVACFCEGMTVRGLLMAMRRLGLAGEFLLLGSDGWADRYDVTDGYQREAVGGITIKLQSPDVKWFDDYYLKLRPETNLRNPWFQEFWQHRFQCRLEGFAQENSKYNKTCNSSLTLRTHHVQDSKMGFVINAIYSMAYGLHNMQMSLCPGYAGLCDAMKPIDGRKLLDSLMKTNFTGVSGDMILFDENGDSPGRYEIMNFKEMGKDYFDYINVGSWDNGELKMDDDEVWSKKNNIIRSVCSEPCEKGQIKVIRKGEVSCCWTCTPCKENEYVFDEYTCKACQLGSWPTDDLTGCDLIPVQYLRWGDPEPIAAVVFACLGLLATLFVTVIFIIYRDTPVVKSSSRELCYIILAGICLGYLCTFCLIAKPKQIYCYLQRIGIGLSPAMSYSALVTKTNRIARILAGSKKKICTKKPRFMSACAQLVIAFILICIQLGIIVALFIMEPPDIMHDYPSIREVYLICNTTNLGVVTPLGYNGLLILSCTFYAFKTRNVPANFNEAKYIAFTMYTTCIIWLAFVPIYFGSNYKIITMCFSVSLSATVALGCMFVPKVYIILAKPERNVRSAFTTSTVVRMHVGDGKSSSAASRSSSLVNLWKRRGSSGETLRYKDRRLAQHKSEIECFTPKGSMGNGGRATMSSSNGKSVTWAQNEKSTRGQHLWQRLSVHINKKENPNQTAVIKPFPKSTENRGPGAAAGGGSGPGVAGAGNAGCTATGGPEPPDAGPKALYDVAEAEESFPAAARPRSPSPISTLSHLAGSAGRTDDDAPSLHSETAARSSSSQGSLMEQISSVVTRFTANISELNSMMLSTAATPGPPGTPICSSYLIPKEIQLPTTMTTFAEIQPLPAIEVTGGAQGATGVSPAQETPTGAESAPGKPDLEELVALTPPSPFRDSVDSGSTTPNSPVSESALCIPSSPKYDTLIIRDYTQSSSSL

Regarding `CCCCCCNc1nc2c(cc1C#N)C(=O)CC(C)(C)C2`, the IC50 in experiment [1] turned out to be 2.6 µM. Further, the result in experiment [2] was inactive.

Take `O=C1CCCc2nc(C#Cc3ccccn3)ccc21`: in [3], the IC50 was found to be 60 µM and the affinity, expressed as Ki, was 2.36 µM.

`CC1(C)CC(=O)c2cc(-c3nn[nH]n3)c(NC3CCCC3)nc2C1`: in experiment [2], the outcome was inactive. The molecule also showed an IC50 in experiment [4] of 13 µM.

In [4], `CC1(C)CC(=O)c2cc(Cl)c(NC3CCCC3)nc2C1` came in with an IC50 of 7.9 µM.

Turning to `C(#Cc1ccc2c(n1)CCCC2)c1ccccc1`, in [3], the IC50 came to 0.51 µM and the affinity corresponds to a Ki of 1.5 µM.

For `OC1CCCc2nc(C#Cc3ccccc3)ccc21` (stereo not given), affinity in experiment [3] was put at a Ki of 7.6 µM. Further, the results for the EC50 in experiment [5] and in [6] were 0.49 µM and 1.13 µM, respectively. For the same molecule, the Activity came out at 2 in experiment [7] and 2.2 in experiment [8].

For the molecule `O=C(NC12CC3CC(CC(C3)C1)C2)c1cnc2ccccc2n1`, the half-maximal inhibitory concentration (IC50) in experiment [1] was found to be 0.005 µM.

Take `CC1(C)CC(=O)c2cc(C#N)c(N3CCN(c4ccccc4)CC3)nc2C1`: the IC50 in [1] stood at 0.13 µM. Moreover, the result in experiment [2] was inactive.

In experiment [3], `CC1(C)CC(=O)c2ccc(C#Cc3ccccn3)nc2C1` showed an IC50 of 2.6 µM and a Ki of 0.21 µM.

Take `CN(Cc1ccccc1)c1nc2c(cc1C#N)C(=O)CC(C)(C)C2`: the half-inhibitory concentration (IC50) in experiment [1] was 5.3 µM. In [2], the outcome was inactive.

Turning to `CC1(C)CC(=O)c2cc(C#N)c(SCc3ccccc3)nc2C1`, the IC50 amounted to 4.8 µM in experiment [1] and 57 µM in experiment [3].

In the case of `CCCNc1nc2c(cc1C#N)C(=O)CC(C)(C)C2`, in experiment [1], the IC50 amounted to 2.3 µM. In addition, in experiment [2], the outcome was inactive.

On to `CC1(C)CC(=O)c2cc(-c3cncnc3)c(NC3CCCC3)nc2C1`, for which the result in [2] and in experiment [9] was inactive.

As for `CN(C)C(=O)c1cc2c(nc1NC1CCCC1)CC(C)(C)CC2=O`, the IC50 in [3] came to 58 µM; in experiment [4], 21 µM.

For `CCCCNc1nc2c(cc1C#N)C(=O)CC(C)(C)C2`, in experiment [1], the IC50 was found to be 1.7 µM. In addition, in experiment [2], the outcome was inactive.

In the case of `N#Cc1cc2c(nc1SCc1ccccc1)CCCC2=O`, the 50% inhibitory concentration (IC50) in experiment [1] is 30 µM. Besides, in [2], the outcome was inactive.

As to `CC1(C)CC(=O)c2cc(N3CCOCC3)c(N3CC=C(c4ccc(F)cc4)CC3)nc2C1`, the result in [2] was inactive. Inhibition in experiment [4] was half-maximal at 15 µM (IC50).

Regarding `O=C(NC12CC3CC(CC(C3)C1)C2)c1cnccn1`, the concentration for half-maximal inhibition (IC50) in [1] came to 7 µM.

As to `CC1(C)CC(=O)c2ccc(OCc3ccccc3)nc2C1`, the IC50 was 21 µM in [1] and 12 µM in experiment [3].

In [3], `COC1CCCc2nc(C#Cc3ccccc3)ccc21` (stereo not given) had an IC50 of 0.08 µM and a Ki of 0.139 µM.

For `COc1ccc(N2CCN(c3nc4c(cc3C#N)C(=O)CC(C)(C)C4)CC2)cc1`, the IC50 in experiment [1] was 7.6 µM. In [2], the result was inactive.

Consider `O=C(NC12CC3CC(CC(C3)C1)C2)c1ccc2ccccc2n1`, for which the half-maximal inhibitory concentration (IC50) in [1] is 0.44 µM.

In the case of `CC1(C)CC(=O)c2cc(C#N)c(N3CC=C(c4ccccc4)CC3)nc2C1`, the IC50 in [1] was less than 1 µM. For the same molecule, the result in experiment [2] was inactive.

As for `CC1(C)CC(=O)c2cc(C#N)c(NC3CCCCC3)nc2C1`, the half-inhibitory concentration (IC50) in [1] came out at 4 µM. The result in experiment [2] was inactive.

With `CC1(C)CC(=O)c2cc(C#N)c(NC3Cc4ccccc4C3)nc2C1`, the IC50 in [1] turned out to be 1.9 µM. Also, in [2], the outcome was inactive.

`CC1(C)CC(=O)c2cc(C#N)c(N3CC=C(c4ccc(F)cc4)CC3)nc2C1`: the concentration for half-maximal inhibition (IC50) in experiment [1] is 0.11 µM. Besides, the result in experiment [2] was inactive.

As for `CC1(C)CC(=O)c2cc(C#N)c(NCc3ccccc3)nc2C1`, in experiment [1], the IC50 is 2.5 µM. In experiment [2], the result was inactive.

`CCc1nc(C#N)c(N2CCc3ccccc3CC2)nc1C`: the 50% inhibitory concentration (IC50) in experiment [1] stood at 0.006 µM.

As to `CC1(C)CC(=O)c2cc(Br)c(N3CCN(c4ccc(F)cc4)CC3)nc2C1`, the values for the half-maximal inhibitory concentration (IC50) in [1] and in experiment [3] were no more than 1 µM and 37 µM, respectively.

In experiment [3], `COC(=O)c1ccc(C#Cc2ccccc2)nc1` returned an IC50 of 4.6 µM and an inhibitory constant (Ki) of 1.4 µM.

Consider `CN(Cc1ccccc1)c1nc2c(cc1C#N)C(=O)CCC2`, for which the figures for the 50% inhibitory concentration (IC50) in experiment [1] and in experiment [3] were 25 µM and 80 µM, respectively.

For `O=C(NC12CC3CC(CC(C3)C1)C2)c1cnc2ccccc2c1`, in experiment [1], the IC50 came to 0.052 µM.

For the molecule `CC1(C)CC(=O)c2cc([N+](=O)[O-])c(NC3CC=C(c4ccc(F)cc4)CC3)nc2C1` (stereo not given), in experiment [2], the outcome was inactive. The IC50 in experiment [4] is 12 µM.

For `CC1(C)CC(=O)c2cc(C#N)c(NC34CC5CC(CC(C5)C3)C4)nc2C1`, the outcome in experiment [2] was inactive.

Regarding `CC1(C)CC(=O)c2cc(Br)c(NC3CCCC3)nc2C1`, the 50% inhibitory concentration (IC50) in experiment [3] was determined as 29 µM. The outcome in experiment [9] was inactive.

For `O=C1CCCc2nc(N3CCN(c4ccccc4)CC3)ccc21`, in experiment [1], the IC50 is 10.4 µM. Further, the result in [2] was inactive.

`O[C@@H]1CCCc2nc(C#Cc3ccccc3)ccc21` registered a Ki in experiment [3] of 4.71 µM. Further, the EC50 in [5] worked out at 0.18 µM; in experiment [6] it was 0.98 µM. The values for the Activity in [7] and in [8] were 2.5 and 3.1, respectively.

In turn, `O=C1CCCc2nc(C#Cc3ccccc3)ccc21` registered a Ki in experiment [3] of 0.8 µM. The EC50 in [5] turned out to be 0.034 µM. Besides, the outcome in [10] and in experiment [11] was Active. The values for the Activity in experiment [7] and in experiment [8] were 3.2 and 2, respectively.

As for `O=C1CCCc2nc(OCc3ccccc3)ccc21`, the IC50 was 25 µM in [1] and 1.9 µM in experiment [3].

In the case of `CC1(C)CC(=O)c2ccc(NCc3ccccc3)nc2C1`, the figures for the IC50 in [1] and in experiment [3] were 45 µM and 8.1 µM, respectively.

For `CC1(C)CC(=O)c2cc(C#N)c(N3CCN(c4ccc(F)cc4)CC3)nc2C1`, the IC50 in experiment [1] is 0.16 µM. Also, the outcome in experiment [2] was inactive.

As for `CC1(C)CC(=O)c2cc(C(=O)O)c(NC3CCCC3)nc2C1`, in experiment [2], the outcome was inactive. Besides, the midpoint of inhibition in experiment [4], the IC50, lay at 23 µM.

Regarding `N#Cc1cc2c(nc1NC1CCCCC1)CCCC2=O`, the IC50 in [1] turned out to be 3 µM. For the same molecule, the result in experiment [2] was inactive.

For `CC1(C)CC(=O)c2cc(C#N)c(N3CCc4ccccc4C3)nc2C1`, in experiment [1], the IC50 came to 1.5 µM. Also, the outcome in experiment [2] was inactive.

For the molecule `CC1(C)CCc2nc(C#Cc3ccccc3)ccc2C1=O`, in experiment [3], the IC50 came to 0.023 µM and the Ki came out at 0.051 µM.

`O[C@H]1CCCc2nc(C#Cc3ccccc3)ccc21` came in with an inhibition constant (Ki) in experiment [3] of 9.28 µM. In addition, the EC50 in experiment [5] is 0.25 µM; in [6], 1.08 µM. For the same molecule, the figures for the Activity in [7] and in experiment [8] were 2.5 and 2, respectively.

As for `CC1(C)CC(=O)c2cc(C#N)c(NC3CCCC3)nc2C1`, the IC50 in experiment [1] turned out to be 0.078 µM; in experiment [3], 49 µM.
